# Sampled rows, rich in hits. Any-hit rate of the full collection: about 1.5%.
# CXCR6 inh – inhibitors of human CXCR6 receptor; O00574; CHO-K1 PathHunter CXCR6 beta-arrestin, luminescence; inhibition, % at 20 µM; 360,000 compounds, 0.36% hits; AID 602244; in the data active = inhibition above about 34%, passing the limit was not always enough;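 note: antagonist mode with CXCL16 agonist at 10 nM final; 0% = 10 nM CXCL16 with DMSO and 100% = unstimulated wells without agonist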
# APJ antagonist – antagonists of human APJ apelin receptor. CHO-K1 APJ beta-arrestin complementation, luminescence. 330,000 compounds, 0.32% hits. P35414. inhibition, % at 20 µM. AID 2521;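 active = inhibition above about 40% at 20 µM, limit read from the data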;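 note: cells challenged with 10 nM apelin-13 agonist together with compound; plate controls were apelin-13 plus DMSO wells for no effect and DMSO wells lacking apelin-13 for full effect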
# CCR6 antagonist – CCR6 (human) receptor antagonism | AID 493098 | CHO-K1 CCR6 PathHunter beta-arrestin, luminescence, CCL20-stimulated | inhibition, % at 20 µM | 340,000 compounds, 0.49% hits;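 active = compounds whose inhibition of the agonist-driven luminescence signal at 20 µM reaches about 50%, limit read from the data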;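 note: cells stimulated with CCL20 at 14 nM final; plate controls were DMSO with CCL20 for no effect and DMSO without agonist for full effect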
# Target sequence (P51684 whole entry, looked up): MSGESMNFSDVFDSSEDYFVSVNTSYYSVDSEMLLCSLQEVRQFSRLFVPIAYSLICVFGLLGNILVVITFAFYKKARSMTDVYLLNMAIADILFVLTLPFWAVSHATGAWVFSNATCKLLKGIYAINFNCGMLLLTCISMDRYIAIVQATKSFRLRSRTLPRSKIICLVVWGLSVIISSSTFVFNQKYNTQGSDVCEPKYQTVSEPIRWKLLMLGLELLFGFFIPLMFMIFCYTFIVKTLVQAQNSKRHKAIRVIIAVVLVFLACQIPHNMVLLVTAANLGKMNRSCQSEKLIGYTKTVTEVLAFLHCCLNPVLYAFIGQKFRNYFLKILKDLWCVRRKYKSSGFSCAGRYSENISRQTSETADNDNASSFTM
# APJ ag – activates the human apelin receptor APJ; P35414; CHO-K1 APJ PathHunter beta-arrestin, luminescence; 0% DMSO wells, 100% apelin; activation, % at 20 µM; 330,000 compounds, 0.11% hits;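 active = activation more than six SD over the plate average, tested at 20 µM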;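 note: 0% = DMSO alone and 100% = apelin-13 at 10 nM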
#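 Assay system: CHO-K1 cells stably expressing ProLink-tagged human APJ and arrestin–beta-gal acceptor. Compound dosing: 20 µM single point, 1% DMSO. Times: 16-18 h seeding, 90 min dark compound exposure, 60 min detection. Detection: beta-gal luminescence. Evaluation: APJ–arrestin association signal. Controls: negative DMSO alone, positive Apelin-13 at 10 nM.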
# EBI2 block – EBI2 (human) antagonism; inhibition, % at 5 µM; P32249; EBI2 beta-arrestin recruitment, luminescence, 7a,25-OHC stimulated; 360,000 compounds, 0.81% hits; in the data active = inhibition above about 38%;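 note: enzyme fragment complementation signal reports receptor beta-arrestin coupling in cells; 0% = agonist plus DMSO wells and 100% = wells without agonist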
# APJ antag confirm – APJ receptor antagonism confirmation; shares compounds with APJ antagonist; APJ beta-arrestin recruitment, luminescence, antagonist mode; inhibition, % at 20 µM; 950 compounds, 66% hits; in the data active = inhibition above about 50%
# An asterisk follows results filed as active; nt = not tested or not shown.
SMILES,CXCR6 inh,APJ antagonist,CCR6 antagonist,APJ ag,EBI2 block,APJ antag confirm
CC(=O)N/N=C(/c1ccccc1)C(O)c1ccccc1 (stereo unspecified),4.7,42.9*,3.1,0.3,-3.5,-10.3
O=C(NC1CCN(Cc2ccc3ccccc3c2)CC1)c1ccccc1,0.6,1.0,14.1,-0.3,10.9,nt
O=C(Nc1ccc2c(c1)OCO2)N1CCN(c2cccc(C(F)(F)F)c2)CC1,-6.4,-0.8,10.9,-1.1,-2.0,nt
COc1ccc(/C=C/C(=O)NC(=S)Nc2cc([N+](=O)[O-])ccc2O)cc1OC,33.3,42.4*,29.1,-6.2,-7.0,59.9*
CCC1CCCCN1S(=O)(=O)c1ccc(NC(=O)c2ccncc2)cc1 (stereo unspecified),-25.9,-19.8,7.8,6.7,0.7,nt
CCOC(=O)/C(C#N)=C\c1ccc(OC)c(OC)c1,1.8,-0.7,7.7,-1.2,-3.4,nt
CCN(CC)CCSc1nnc(Nc2ccccc2)n1-c1ccccc1,5.5,51.4*,-5.3,-1.8,10.1,19.6
O=C(CCN1CCOCC1)Nc1cc(C(=O)Nc2ccc(Cl)cc2)ccc1N1CC2CC(C1)c1cccc(=O)n1C2 (stereo unspecified),0.6,7.2,7.0,-2.3,9.3,nt
Cc1nnc(NC(=O)CSc2nc3ccccc3o2)s1,9.2,-0.9,-8.5,-2.1,-1.9,nt
COc1ccccc1N(C)S(=O)(=O)c1ccc(C(=O)Nc2cc(F)ccc2C)cc1,0.6,-6.4,15.3,-5.0,3.1,nt
Clc1ccc(CN(Cc2ccccc2)C(c2cccs2)c2nnnn2C2CCCC2)cc1 (stereo unspecified),4.6,13.6,0.7,-1.6,30.6,nt
Cc1ccc(CNc2nc(N)c([N+](=O)[O-])c(Nc3cccc(F)c3)n2)cc1,8.7,41.1*,-0.3,0.7,-1.0,25.7
COc1ccc(C=NNc2ccc([N+](=O)[O-])cc2S(=O)(=O)Nc2ccccc2C(=O)O)cc1OC,20.6,26.9,32.6,-8.8,8.8,nt
CC(=O)C(Cc1ccccc1)NC(=O)COC(=O)c1cccc(C)c1[N+](=O)[O-] (stereo unspecified),-5.2,1.5,8.3,-2.4,-1.2,nt
O=C(N/N=C/c1cc(Br)cc(Br)c1O)c1ccncc1,nt,-42.3,-9.4,0.9,nt,nt
O=C(COC(=O)c1ccccc1F)c1ccc(-n2nncc2-c2ccco2)cc1,23.8,41.3*,34.9,-6.5,22.9,5.0
O=C(COC(=O)c1cccnc1Cl)c1ccc(Cl)cc1Cl,15.4,57.7*,20.9,-13.3,-4.6,60.3*
CCN(CC)CCCn1c2c(c(SCC(=O)Nc3cc(OC)cc(OC)c3)nc1=O)CCC2,8.0,55.1*,1.3,-2.7,2.9,18.5
CCOC(=O)[C@@H]1[C@H]2COc3ccc(Br)cc3[C@@H]2N2C(=O)N(c3ccc(C(F)(F)F)cc3)C(=O)[C@@]12C,-0.3,0.1,0.9,9.4,9.4,nt
Cn1cccc1/C=C(/C#N)C(N)=S,7.7,41.1*,28.6,-8.6,1.2,57.6*
COc1cccc(C(=O)OCC(=O)Nc2ccc(N3CCOCC3)cc2)c1,4.7,-11.4,1.1,-2.4,4.4,nt
Cc1nn(CCC(=O)NNC(=S)NCC(C)C)c(C)c1Br,38.1,77.3*,53.3*,-13.6,22.2,114.8*
O=C(c1cccs1)c1cn(CC(=O)N2CCc3ccccc3C2)c2ccccc12,0.1,42.8*,24.9,-22.4,-2.7,28.4
O=C(c1ccc(F)cc1)N1CCN(S(=O)(=O)c2ccc3c(c2)OCCO3)CC1,1.0,nt,nt,nt,8.4,nt
COc1ccc(Nc2oc(COc3ccc(Cl)cc3)nc2C#N)cc1,-1.9,6.5,10.9,4.4,18.4,nt
O=C(COc1ccc(F)c(Cl)c1)NC(=O)NC1CCCC1,2.6,nt,nt,nt,-0.6,nt
COc1cc(/C=C/C(=O)OCC(=O)N2CC(C)OC(C)C2)ccc1OCC#N (stereo unspecified),0.6,nt,nt,nt,-1.7,nt
CCOC(=O)C(C(=O)OCC)c1cc(Br)c2noc3c2c1C(=O)c1ccccc1-3,77.7*,40.9*,82.8*,-4.5,-5.2,105.2*
CC(C)N1CCc2c(sc(NC(=O)c3cc(-c4cccs4)nc4ccccc34)c2C(N)=O)C1,17.4,45.7*,62.4*,-15.0,6.3,65.0*
